Results: ChEMBL document CHEMBL3407499, “Synthesis, QSAR and anticandidal evaluation of 1,2,3-triazoles derived from naturally bioactive scaffolds” (Eur J Med Chem, 2015)
≈ marks a conversion by molar mass, not a printed value.

How the values were obtained:
Candida albicans [1] = experiment: microbe, parasite or virus in culture; assay type: functional, organism-based; details: ATCC 90028, 24 h
Candida albicans [2] = experiment: microbe, parasite or virus in culture; assay type: functional; details: ATCC 90028, 48 h
Nakaseomyces glabratus [3] = experiment: microbe, parasite or virus in culture; assay type: functional, organism-based; details: ATCC 90030, 24 h
Nakaseomyces glabratus [4] = experiment: microbe, parasite or virus in culture; assay type: functional; details: ATCC 90030, 48 h
Candida tropicalis [5] = experiment: Anticandidal activity against Candida tropicalis ATCC 750 incubated at 37 degC for 24 hrs by broth dilution method; assay type: functional, organism-based; details: ATCC 750, 24 h
Candida tropicalis [6] = experiment: Fungicidal activity against Candida tropicalis ATCC 750 incubated at 37 degC for 48 hrs by broth dilution method; assay type: functional; details: ATCC 750, 48 h
Vero [7] = experiment: Cytotoxicity against African green monkey Vero cells assessed as reduction in cell viability up to 10 ug/ml after 48 hrs by neutral red assay; assay type: cell-based; details: chlorocebus sabaeus
Candida albicans [8] = experiment: Anticandidal activity against Candida albicans ATCC 90028 incubated at 37 degC for 24 hrs in presence of fluconazole by broth micro dilution method; assay type: functional; details: ATCC 90028, 24 h
Nakaseomyces glabratus [9] = experiment: Anticandidal activity against Candida glabrata ATCC 90030 incubated at 37 degC for 24 hrs in presence of fluconazole by broth micro dilution method; assay type: functional; details: ATCC 90030, 24 h
Candida tropicalis [10] = experiment: Anticandidal activity against Candida tropicalis ATCC 750 incubated at 37 degC for 24 hrs in presence of fluconazole by broth micro dilution method; assay type: functional; details: ATCC 750, 24 h
Candida albicans [11] = experiment: Anticandidal activity against Candida albicans ATCC 90028 assessed as fractional inhibitory concentration incubated at 37 degC for 24 hrs in presence of fluconazole by broth micro dilution method; assay type: functional
Nakaseomyces glabratus [12] = experiment: Anticandidal activity against Candida glabrata ATCC 90030 assessed as fractional inhibitory concentration incubated at 37 degC for 24 hrs in presence of fluconazole by broth micro dilution method; assay type: functional
Candida tropicalis [13] = experiment: Anticandidal activity against Candida tropicalis ATCC 750 assessed as fractional inhibitory concentration incubated at 37 degC for 24 hrs in presence of fluconazole by broth micro dilution method; assay type: functional
[14] = Toxicity in human RBC assessed as induction of hemolysis at 500 ug/ml incubated for 1 hr by spectrophotometry; assay type: cell-based, Erythrocyte; details: red blood cells (RBC), read-out: Activity
In short: (§1)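 Human erythrocyte suspension in PBS, 100 µL added in triplicate to 100 µL compound dilution series in the same buffer, 1 h at 37 °C. Tubes centrifuged 10 min at 2000 rpm and 20 °C, and supernatant A450 measured. Percent hemolysis taken relative to buffer (0%) and 1% Triton X-100 (100%).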

[15] = Toxicity in human RBC assessed as induction of hemolysis at anticandidal IC50 level incubated for 1 hr by spectrophotometry; assay type: cell-based, Erythrocyte; details: red blood cells (RBC), read-out: Activity
In short: as §1

Vero [16] = experiment: Cytotoxicity against African green monkey Vero cells assessed as reduction in cell viability after 48 hrs by neutral red assay; assay type: cell-based; details: chlorocebus sabaeus
In short: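 Vero (monkey kidney fibroblast) cells seeded at 25,000 cells/well, grown 24 h, then exposed to a range of compound concentrations for 48 h. Viable cells quantified by Neutral Red uptake. IC50 read from dose-response curves. Doxorubicin served as positive cytotoxic control.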

Nakaseomyces glabratus [17] = experiment: Anticandidal activity against Candida glabrata ATCC 90030 incubated at 37 degC for 24 hrs in presence of 8-((1-Benzyl-1H-1,2,3-triazol-4-yl)methoxy)quinoline by broth micro dilution method; assay type: functional; details: ATCC 90030, 24 h
Candida tropicalis [18] = experiment: Anticandidal activity against Candida tropicalis ATCC 750 incubated at 37 degC for 24 hrs in presence of 8-((1-Benzyl-1H-1,2,3-triazol-4-yl)methoxy)quinoline by broth micro dilution method; assay type: functional; details: ATCC 750, 24 h

SMILES | IC50 (Candida albicans [1]) [mg/L] | MFC (Candida albicans [2]) [mg/L] | IC50 (Nakaseomyces glabratus [3]) [mg/L] | MFC (Nakaseomyces glabratus [4]) [mg/L] | IC50 (Candida tropicalis [5]) [mg/L] | MFC (Candida tropicalis [6]) [mg/L] | Activity (Vero [7]) | further results
CC(C)c1ccc(O)cc1 | 182 (≈ 1330 µM) | 500 (≈ 3670 µM) | 153 (≈ 1130 µM) | > 1000 | 69.5 (≈ 510 µM) | > 1000 | – | –
CC(C)c1ccc(CO)cc1 | 81.5 (≈ 542 µM) | 1000 (≈ 6660 µM) | 7.09 (≈ 47.2 µM) | 500 (≈ 3330 µM) | 44.8 (≈ 298 µM) | 1000 (≈ 6660 µM) | – | –
CC(C)c1ccc(OCc2cn(Cc3ccccc3)nn2)cc1 | 550 (≈ 1790 µM) | 1000 (≈ 3250 µM) | 1060 (≈ 3460 µM) | 1000 (≈ 3250 µM) | 493 (≈ 1600 µM) | 1000 (≈ 3250 µM) | Non-toxic | –
CC(C)c1ccc(COCc2cn(Cc3ccccc3)nn2)cc1 | 324 (≈ 1010 µM) | > 1000 | 316 (≈ 984 µM) | > 1000 | 169 (≈ 527 µM) | > 1000 | Non-toxic | –
COc1cc(/C=C/C(=O)O)ccc1OCc1cn(Cc2ccccc2)nn1 | 891 (≈ 2440 µM) | > 1000 | 416 (≈ 1140 µM) | > 1000 | 105 (≈ 288 µM) | > 1000 | Non-toxic | –
COc1ccccc1OCc1cn(Cc2ccccc2)nn1 | 515 (≈ 1740 µM) | – | 370 (≈ 1250 µM) | > 1000 | 165 (≈ 559 µM) | – | Non-toxic | –
c1ccc(Cn2cc(COc3cccc4cccnc34)nn2)cc1 | 0.044 (≈ 0.139 µM) | 62.5 (≈ 198 µM) | 12 (≈ 38 µM) | 125 (≈ 395 µM) | 3.6 (≈ 11.4 µM) | 62.5 (≈ 198 µM) | Non-toxic | MIC (Candida albicans [1]): 15.6 mg/L (≈ 49.4 µM); MIC (Nakaseomyces glabratus [3]): 31.2 mg/L (≈ 98.8 µM); MIC (Candida tropicalis [5]): 15.6 mg/L (≈ 49.4 µM); MIC (Candida albicans [8]): 7.81 mg/L; MIC (Nakaseomyces glabratus [9]): 7.81 mg/L; MIC (Candida tropicalis [10]): 7.81 mg/L; fractional inhibitory concentration index (FICI) (Candida albicans [11]): 0.74; fractional inhibitory concentration index (FICI) (Nakaseomyces glabratus [12]): 0.48; fractional inhibitory concentration index (FICI) (Candida tropicalis [13]): 0.74; hemolysis at 1 h, 500 ug/ml [14]: 4.76%; hemolysis at 1 h [15]: < 5%
C/C=C/c1ccc(OCc2cn(Cc3ccccc3)nn2)c(OC)c1 | 481 (≈ 1430 µM) | – | 293 (≈ 873 µM) | > 1000 | 154 (≈ 459 µM) | > 1000 | Non-toxic | –
C=CCc1ccc(OCc2cn(Cc3ccccc3)nn2)c(OC)c1 | 1090 (≈ 3260 µM) | > 1000 | 847 (≈ 2530 µM) | > 1000 | 734 (≈ 2190 µM) | – | Non-toxic | –
COc1cc(C=O)ccc1OCc1cn(Cc2ccccc2)nn1 | 44.7 (≈ 138 µM) | > 500 | 216 (≈ 667 µM) | 500 (≈ 1550 µM) | 92.7 (≈ 287 µM) | 500 (≈ 1550 µM) | Non-toxic | hemolysis at 1 h, 500 ug/ml [14]: 33.5%; hemolysis at 1 h [15]: < 5%
COc1cccc2c1C(=O)c1c(O)c3c(c(O)c1C2=O)C[C@@](O)(C(=O)CO)C[C@@H]3O[C@H]1C[C@H](N)[C@H](O)[C@H](C)O1 [DOXORUBICIN] | – | – | – | – | – | – | – | IC50 (Vero [16]): > 5 mg/L
C=CCc1ccc(O)c(OC)c1 [EUGENOL] | 237 (≈ 1440 µM) | > 1000 | 216 (≈ 1310 µM) | > 1000 | 92.7 (≈ 564 µM) | > 1000 | – | –
COc1cc(/C=C/C(=O)O)ccc1O [FERULATE] | 210 (≈ 1080 µM) | > 1000 | 617 (≈ 3180 µM) | > 1000 | 67.6 (≈ 348 µM) | > 1000 | – | –
OC(Cn1cncn1)(Cn1cncn1)c1ccc(F)cc1F [FLUCONAZOLE] | 15.6 (≈ 51 µM) | – | 7.81 (≈ 25.5 µM) | – | 8.55 (≈ 27.9 µM) | – | – | MIC (Nakaseomyces glabratus [3]): 15.6 mg/L (≈ 51 µM); MIC (Candida tropicalis [5]): 15.6 mg/L (≈ 51 µM); MIC (Nakaseomyces glabratus [17]): 3.9 mg/L; MIC (Candida tropicalis [18]): 3.9 mg/L; hemolysis at 1 h, 500 ug/ml [14]: 68.6%
COc1ccccc1O [GUAIACOL] | 179 (≈ 1440 µM) | > 1000 | 336 (≈ 2700 µM) | > 1000 | 201 (≈ 1620 µM) | > 1000 | – | –
C/C=C\c1ccc(O)c(OC)c1 [ISOEUGENOL] | 83 (≈ 505 µM) | 1000 (≈ 6090 µM) | 71.6 (≈ 436 µM) | 500 (≈ 3040 µM) | 128 (≈ 778 µM) | 1000 (≈ 6090 µM) | – | –
Oc1cccc2cccnc12 [OXYQUINOLINE] | 18.5 (≈ 127 µM) | 500 (≈ 3440 µM) | 13.8 (≈ 95.1 µM) | 500 (≈ 3440 µM) | 22.9 (≈ 158 µM) | 500 (≈ 3440 µM) | – | MIC (Candida tropicalis [5]): 15.6 mg/L (≈ 108 µM); hemolysis at 1 h, 500 ug/ml [14]: 15%; hemolysis at 1 h [15]: < 5%
COc1cc(C=O)ccc1O [VANILLIN] | 321 (≈ 2110 µM) | > 1000 | 483 (≈ 3170 µM) | > 1000 | 123 (≈ 811 µM) | > 1000 | – | hemolysis at 1 h, 500 ug/ml [14]: 5.45%; hemolysis at 1 h [15]: < 5%
